Screening data from PubChem.
Hits are enriched below; roughly 1.8% of the tested compounds scored in any of these assays.
EBI2 block: antagonists of human EBI2 receptor; P32249; EBI2 beta-arrestin recruitment, luminescence, 7a,25-OHC stimulated; inhibition, % at 5 µM; 0.81% of 360,000 active; in the data active = inhibition above about 38%;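 also: enzyme fragment complementation signal reports receptor beta-arrestin coupling in cells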
Target sequence (P32249 whole entry, looked up, the tested form may be a part): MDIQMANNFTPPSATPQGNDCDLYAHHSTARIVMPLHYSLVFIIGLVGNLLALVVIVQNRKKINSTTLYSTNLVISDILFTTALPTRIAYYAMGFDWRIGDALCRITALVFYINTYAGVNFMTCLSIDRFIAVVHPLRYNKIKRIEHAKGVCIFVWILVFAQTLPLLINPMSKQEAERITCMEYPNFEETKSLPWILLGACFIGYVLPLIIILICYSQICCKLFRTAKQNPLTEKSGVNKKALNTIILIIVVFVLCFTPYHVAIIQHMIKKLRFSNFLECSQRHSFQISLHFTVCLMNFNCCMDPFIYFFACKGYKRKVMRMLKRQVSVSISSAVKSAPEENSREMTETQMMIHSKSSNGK
APJ antag: antagonists of human APJ apelin receptor | P35414 | inhibition, % at 20 µM | AID 2521 | 0.32% of 330,000 active | CHO-K1 APJ beta-arrestin complementation, luminescence;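 active = inhibition above about 40% at 20 µM, limit read from the data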;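 also: cells challenged with 10 nM apelin-13 agonist together with compound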
CCR6 antagonist: antagonists of human CCR6 receptor; inhibition, % at 20 µM; CHO-K1 CCR6 PathHunter beta-arrestin, luminescence, CCL20-stimulated; 0.49% of 340,000 active; AID 493098; P51684;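 active = compounds whose inhibition of the agonist-driven luminescence signal at 20 µM reaches about 50%, limit read from the data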;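 also: cells stimulated with CCL20 at 14 nM final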
APJ ag: agonists of human APJ apelin receptor; AID 2520; CHO-K1 APJ PathHunter beta-arrestin, luminescence; 0% DMSO wells, 100% apelin; activation, % at 20 µM; 0.11% of 330,000 active;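 active = activation more than six SD over the plate average, tested at 20 µM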
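Material: CHO-K1 APJ beta-arrestin complementation cell line; Input: cell density 1000 per well; Incubation: compound stimulation 90 min at 25 °C, detection 60 min; Signal: luminescence from split beta-galactosidase complementation, Galacton Star/Emerald II substrate; Controls: DMSO-only wells as negative, 10 nM Apelin-13 as positive control.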
Beta2AR agonist: activates human beta-2 adrenergic receptor causing internalization. Am2.2-beta2AR cells, FAP receptor internalization, flow cytometry. response, % (concentration not given with the values). 0.43% of 340,000 active;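 active = response above a set limit, near 3 SD of response in nonfluorescent compounds, cut at about 42% in these data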
CXCR6 block: CXCR6 (human) receptor inhibition | O00574 | 0.36% of 360,000 active | inhibition, % at 20 µM | CHO-K1 PathHunter CXCR6 beta-arrestin, luminescence; in the data active = inhibition above about 34%, passing the limit was not always enough;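 also: antagonist mode with CXCL16 agonist at 10 nM final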
EBI2 antag conf: EBI2 (human) antagonism, single concentration confirmation | shares compounds with EBI2 block | EBI2 beta-arrestin luminescence, 7a,25-OHC antagonism | inhibition, % at 5 µM | 29% of 2,400 active | AID 651997;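 active = inhibition of at least 50%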
EBI2 ag: EBI2 agonism counter-screen | shares compounds with EBI2 block | EBI2-expressing cells, agonist mode, luminescence, 60 min; 0% vehicle, 100% 7α,25-dihydroxycholesterol control | activation, % at 5 µM | 2,400 tested, under 10 active | AID 652000;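 active = activation of at least 50%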
bGal cs: beta-galactosidase inhibition counter-screen; 1% of 2,400 active; inhibition, % at 5 µM; shares compounds with EBI2 block; purified beta-galactosidase, luminescent Galacton Star, 15 min;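 active = replicate-average signal at least 3 plate SD below neutral wells, shown as high inhibition, flagging enzyme-inhibiting false positives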;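 also: higher means stronger loss of beta-gal luminescence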
Numbers stand for hits; i = inactive; nt = no result shown.

SMILES | EBI2 block | APJ antag | CCR6 antagonist | APJ ag | Beta2AR agonist | CXCR6 block | EBI2 antag conf | EBI2 ag | bGal cs
Cc1ccc(OCC(=O)NNC(=O)CSc2nnc(-c3ccc(C)cc3)n2C)cc1 | 74.8 | i | i | i | i | i | i | i | i
CN(c1ccc(OCC(=O)NC2CCC(O)CC2)cc1)S(=O)(=O)c1ccc(Cl)cc1 (configuration not stated) | i | i | i | i | i | i | nt | nt | nt
COc1cccc(CNC(=O)N2CCN(S(=O)(=O)c3ccc(C)cc3)CC2)c1 | i | i | i | i | i | i | nt | nt | nt
COc1ccc(NC(=O)CSc2ccccn2)cc1OC | i | i | i | i | i | i | nt | nt | nt
CCOc1ccc(NC(=S)Nc2cccc3ccccc23)cc1 | 56.1 | i | i | i | i | i | i | i | i
CN(C)c1ccc(N=Nc2ccccc2Br)cc1 | i | i | i | i | i | i | nt | nt | nt
COc1cccc(NC(=O)c2ccc3c(c2)C(=O)N(CC2CCCO2)C3=O)c1 (configuration not stated) | 60.1 | i | i | i | i | i | i | i | i
CCN1CCN(c2cc(C)c3cc(NC(=O)CCC(=O)Nc4ccc(OC)c(OC)c4)ccc3n2)CC1 | i | i | i | i | i | i | nt | nt | nt
CCc1ccc2oc(C(=O)N3CCN(c4ccc(OC)cc4)CC3)cc(=O)c2c1 | 91 | i | i | i | i | i | 83 | i | i
CCc1ccccc1NC(=O)CN1CCN(C(=O)C2CCN(C(=O)/C=C/c3ccccc3)CC2)CC1 | 76.9 | i | i | i | i | i | 52.5 | i | i
CC(C)c1ccc(NC(=S)Nc2cccc3ccccc23)cc1 | 43.5 | i | i | i | i | i | i | i | i
O=C1N=C(N2CCCCC2)S/C1=C\c1ccc(Br)cc1 | 87 | i | i | i | i | i | 58 | i | i
NC(N)=N/N=C/c1cccc([N+](=O)[O-])c1O | i | i | i | i | i | i | nt | nt | nt
O=C(CNC(=O)c1ccc(S(=O)(=O)N2CCCC2)cc1)N/N=C/c1ccc(Cl)cc1Cl | 75 | i | i | i | i | i | i | i | i
CCN1C(=O)c2ccc(C(=O)Nc3ccc4c(c3)OCO4)cc2C1=O | 49.2 | i | i | i | i | i | i | i | i
N#C/C(=C\c1c[nH]c2ccccc12)C(N)=O | i | i | i | i | i | i | nt | nt | nt
COc1ccc(OC)c(C(=O)c2ccc(C(=O)Nc3ccc4ccccc4c3)cc2)c1 | 88 | i | i | i | i | i | 55 | i | i
COc1ccc([C@H]2CC(=O)C=C(c3ccc(OC(F)(F)F)cc3)C2)cc1 | 68 | i | i | i | i | i | i | i | i
NC1=NC(=Nc2cccc(S(N)(=O)=O)c2)c2ccccc21 | i | i | i | i | i | i | nt | nt | nt
CCc1nnc(NC(=O)C2CC(=O)N(Cc3ccccc3)C2)s1 (configuration not stated) | i | i | i | i | i | i | nt | nt | nt
Cc1cc(C)c(C)c(S(=O)(=O)N2CCN(C(=O)c3ccccn3)CC2)c1C | i | i | i | i | i | i | nt | nt | nt
O=C(CS)Nc1ccc2ccccc2c1 | 40 | nt | i | nt | i | i | i | i | i
COc1ccc(CC(=O)Nc2cc(S(C)(=O)=O)ccc2Cl)cc1S(=O)(=O)N1CCOCC1 | i | nt | i | nt | i | i | nt | nt | nt
Cc1ccc(/C=C/C(=O)NCc2cccs2)cc1 | 53 | i | i | i | i | i | i | i | i
CC1=C(C(=O)OCC2CCCO2)C(c2cccc(C(F)(F)F)c2)C2=C(CC(c3ccco3)CC2=O)N1 (configuration not stated) | 53.3 | i | i | i | i | i | i | i | i
SMILES | EBI2 block | APJ antag | CCR6 antagonist | APJ ag | Beta2AR agonist | CXCR6 block | EBI2 antag conf | EBI2 ag | bGal cs
Nc1c(N)c2ccccc2oc1=O | i | i | i | i | i | i | nt | nt | nt
CC(C)Nc1nc(Cl)nc(N(C#N)CN2C(=O)c3ccccc3S2(=O)=O)n1 | i | i | i | i | i | i | nt | nt | nt
O=C(NC(c1ccccc1)c1ccc2ccccc2n1)C1CCN(CCOc2ccc(Cl)cc2)CC1 (configuration not stated) | 60.5 | nt | nt | nt | nt | i | 58.8 | i | i
N#Cc1cc(-c2ccccc2)nc(NN)n1 | i | i | i | i | i | i | nt | nt | nt
Cc1cccc(C)c1N(CC(=O)Nc1cc(Cl)ccc1Oc1ccccc1)S(C)(=O)=O | 47.1 | i | i | i | i | i | i | i | i
CCOc1ccc(NC(=S)Nc2cccc3cnccc23)cc1 | 65.6 | i | i | i | i | i | i | i | i
O=C(CN1CCN(S(=O)(=O)c2ccc(Br)cc2)CC1)N/N=C/c1cccs1 | i | i | i | i | i | i | nt | nt | nt
O=C(Nc1cnn(Cc2ccc(Cl)c(Cl)c2)c1)C12CC3CC(CC(C3)C1)C2 | 42 | i | i | i | i | i | i | i | i
COc1ccc(C(=O)Nc2ccc3ccccc3c2)cc1 | 55 | i | i | i | i | i | i | i | i
CCOC(=O)c1cc(-c2cccc([N+](=O)[O-])c2)nc2[nH]c(=O)[nH]c(=O)c12 | i | i | i | i | i | i | nt | nt | nt
COc1ccc(C(=O)/C=C/c2ccc(F)cc2)c(OC(=O)c2ccc([N+](=O)[O-])cc2)c1 | 54 | i | i | i | i | i | i | i | i
COC(=O)C1=C(C)NC(C)=C(C(=O)OC)C1C(=O)OCC(=O)NC1CCCCC1C (configuration not stated) | i | nt | nt | nt | nt | i | nt | nt | nt
Cc1c(C(=O)N(C)C)sc2nc(-c3ccccn3)[nH]c(=O)c12 | i | i | i | i | i | i | nt | nt | nt
O=C(NCCc1ccccc1)c1ccc(CS(=O)Cc2ccc(Cl)cc2)o1 (configuration not stated) | 60 | i | i | i | i | i | i | i | i
O=C(/C=C/c1ccccc1Cl)N1CCOCC1 | i | i | i | i | i | i | nt | nt | nt
O=C(O/N=C\c1ccc(N2CCCCC2)c([N+](=O)[O-])c1)c1ccc(Cl)cc1Cl | 51 | i | i | i | i | i | i | i | i
[O-][n+]1onc2c1CCc1c-2nc(-c2ccccc2)n1OCc1ccccc1 | 49 | i | i | i | i | i | i | i | i
C=CCC1(CC=C)CCCN1C(=O)C1CCC(=O)N(CCc2ccc(OC)cc2)C1 (configuration not stated) | 57.4 | i | i | i | i | i | i | i | i
O=C(c1ccccc1)N1CCN(CC(O)COc2ccc(Br)cc2)CC1 (configuration not stated) | 71 | i | i | i | i | i | i | i | i
